NR2E3 ag-1 – human photoreceptor-specific nuclear receptor agonism. inhibition of corepressor binding, % at 3.98 µM. actives 0.35% (n = 360,000). Q9Y5X4. CHO-S Gal4-NCOR/VP16-NR2E3 two-hybrid, luciferase;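 active means inhibition above the mean of all tested compounds plus 3 SD, cut at about 70% in these data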;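 further: 0% = DMSO with NR2E3 transfected cells and 100% = cells lacking NR2E3 construct; higher means lower luciferase signal from less NR2E3 corepressor binding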
Neddyl block – inhibitors of human cullin neddylation | calls only at 25 µM | TR-FRET cullin neddylation, biochemical | AID 651699 | actives 0.58% (n = 360,000); in the data active means inhibition above about 36%
PG9 Ab binder – PG9 antibody binding by small molecule | AID 624416 | TR-FRET gp120-PG9 antibody binding | inhibition, % at 6.7 µM | actives 0.43% (n = 360,000); in the data active means inhibition above about 8.5%
NR2E3 ag-2 – NR2E3 (human) agonism | GST-NR2E3/biotin-RetCOR TR-FRET, 1536-well | actives 0.12% (n = 320,000) | inhibition of corepressor binding, % at 4.78 µM;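 active means percent inhibition above the cutoff of mean plus 3 SD of all tested compounds, set per screening campaign, cut at about 20% in these data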;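 further: 0% = DMSO wells and 100% = biotin wells as full block of FRET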
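System: GST-tagged NR2E3 plus biotinylated RetCOR corepressor; Buffer or medium: pH 7.5 Tris-based buffer; Probe or stimulus: RetCOR corepressor, biotinylated, 7 nM; Doses: compound at 4.8 µM, single dose; Schedule: 5 h incubation at 4 °C; Technique: time-resolved FRET; Evaluation: percent inhibition of TR-FRET ratio; Replication: one well per compound, singlicate testing.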
NR1D1 modulator – modulates human Rev-erb alpha binding to DNA | P20393 | Rev-erbα–FITC-DNA binding, fluorescence polarization, 90 min | activity, % at 10 µM | actives 0.79% (n = 370,000) | AID 1259318;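 active means activity above about 14%, limit read from the data; passing the limit was not always enough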;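 further: 0% = DMSO wells with 35 nM protein and 100% = DMSO wells with 750 nM protein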
Target sequence (P20393 whole entry, looked up): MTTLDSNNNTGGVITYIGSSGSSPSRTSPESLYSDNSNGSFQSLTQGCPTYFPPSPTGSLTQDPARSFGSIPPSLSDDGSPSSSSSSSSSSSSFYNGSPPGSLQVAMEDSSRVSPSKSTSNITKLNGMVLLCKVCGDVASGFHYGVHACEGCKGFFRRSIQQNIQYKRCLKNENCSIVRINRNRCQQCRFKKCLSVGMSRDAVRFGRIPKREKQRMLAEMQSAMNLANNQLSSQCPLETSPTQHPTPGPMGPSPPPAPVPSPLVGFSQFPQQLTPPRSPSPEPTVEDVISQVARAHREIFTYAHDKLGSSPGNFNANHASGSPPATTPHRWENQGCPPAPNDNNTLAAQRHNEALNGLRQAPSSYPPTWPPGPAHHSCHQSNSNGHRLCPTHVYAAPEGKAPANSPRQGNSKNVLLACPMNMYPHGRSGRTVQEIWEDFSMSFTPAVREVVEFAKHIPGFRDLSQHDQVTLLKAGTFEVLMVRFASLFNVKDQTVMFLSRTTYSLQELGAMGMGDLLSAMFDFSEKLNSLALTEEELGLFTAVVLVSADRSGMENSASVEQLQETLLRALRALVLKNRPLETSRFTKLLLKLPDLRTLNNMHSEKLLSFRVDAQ
NR2E3 ag conf – NR2E3 agonism confirmed in two-hybrid assay | shares compounds with NR2E3 ag-1 | CHO-S mammalian two-hybrid NR2E3-NCOR, luciferase luminescence | inhibition, % at 3.98 µM | actives 51% (n = 2,300) | AID 624378;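 active means average inhibition above a cutoff equal to the mean inhibition of all tested compounds plus one SD, cut at about 70% in these data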;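 further: 0% = DMSO in NR2E3 cells and 100% = DMSO in cells lacking NR2E3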
VP16 counter – GAL4-VP16 reporter inhibition in NR2E3 agonist counterscreen; shares compounds with NR2E3 ag-1; CHO-S GAL4-VP16 luciferase reporter, luminescence; inhibition, % at 3.98 µM; actives 29% (n = 2,300); AID 624379;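 active means mean inhibition above a cutoff equal to the average over all tested compounds plus one standard deviation, cut at about 70% in these data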;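 further: luciferase from a UAS reporter driven by GAL4-VP16 transactivation; 0% = DMSO with VP16-transfected cells and 100% = DMSO with cells lacking VP16; higher means less reporter light so more repression of VP16 activity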
Active calls of the source: *; i = inactive; / = not tested or not shown. An excerpt weighted towards active compounds, which were near 2% of everything screened.

SMILES | NR2E3 ag-1 | Neddyl block | PG9 Ab binder | NR2E3 ag-2 | NR1D1 modulator | NR2E3 ag conf | VP16 counter
CC(=O)C1=C(c2ccccc2)OC(N)=C(C#N)C1c1ccccc1C (centres undefined) | 1 | i | -1 | 0 | 5 | / | /
COc1ccc2cc(C(C)C(=O)Nc3cccc(S(=O)(=O)N(C)C)c3)ccc2c1 (centres undefined) | 48 | i | -2 | 4 | 4 | 32 | 42
COc1ccc([C@@H]2C[C@H]3[C@@H](CN2S(=O)(=O)c2ccccc2)C(=O)C[C@@H](c2cccc(Cl)c2)N3S(=O)(=O)c2ccc(C)cc2)cc1 | 62 | i | / | / | / | 72* | 55
Clc1ccc(OCCN2CCN(c3ncnc4sccc34)CC2)cc1 | 89* | i | 1 | -2 | 6 | 98* | 93*
Oc1[nH]c2ccccc2c1N=NC(=S)N1CCOCC1 | 101* | i | / | -5 | / | 75* | 38
O=S(=O)(Nc1cccnc1Cl)c1ccc(-c2ccccc2)cc1 | 64 | i | 0 | 0 | -2 | 53 | 45
CCC(=O)N=c1sc2cc(F)cc(F)c2n1C | -37 | i | -1 | 2 | -6 | / | /
CC(=O)N1CCc2cc(S(=O)(=O)N3CCc4ccccc43)ccc21 | 74* | i | 0 | 2 | 3 | 51 | 47
Cc1nn(Cc2cccc(F)c2)c(C)c1NC(=O)c1ccc(COc2ccccc2Cl)cc1 | 79* | i | -1 | -2 | 0 | 94* | 40
COCCn1c(C)cc(C(=O)COC(=O)c2ccccc2Br)c1C | 79* | i | 0 | 0 | -3 | 26 | 35
COc1ccc(C(=O)Nc2cnn(Cc3ccc(Cl)cc3)c2)cc1OC | 63 | i | -1 | 0 | 0 | 63 | 11
COC(=O)[C@H]1C[C@@]2(N3CCCC3)c3ccccc3N[C@H]2N1S(C)(=O)=O | / | / | / | / | -7 | / | /
COc1ccc(/C=C2\CC3(OC(=O)c4ccco4)CCCN2C3)cc1 (centres undefined) | / | / | / | / | 2 | / | /
O=C(NC1CCCCN(Cc2cccc(F)c2)C1=O)c1cccc(F)c1 (centres undefined) | / | / | / | / | 4 | / | /
O=C(Nc1ccc(N2CCOCC2)cc1)C1CC1 | -15 | i | -2 | 0 | 1 | / | /
COc1ccc(S[C@]2(C(=O)N3CCN(c4ncccn4)CC3)CC(=O)N(c3ccccc3)[C@@H]2c2ccc(OC)cc2)cc1 | / | / | / | / | 3 | / | /
Cc1ccc(S(=O)(=O)N2[C@@H](c3ccc(Br)cc3)C(C(=O)O)=CC[C@H]2c2ccc(C(C)C)cc2)cc1 | -11 | i | 1 | / | 1 | / | /
COC1=C(OC)C(=O)C(CCCCCCCCCCO)=C(C)C1=O | 54 | i | 0 | / | 5 | 28 | 52
O=C(Nc1ccc([N+](=O)[O-])cc1)Nc1ccc(OC(F)F)c(Cl)c1 | 98* | i | 0 | 6 | 4 | 99* | 94*
Cc1cccc(N2CCN(C(=O)CCn3c(=S)[nH]c4cc5c(cc4c3=O)OCO5)CC2C)c1 (centres undefined) | 9 | i | 0 | -6 | 4 | / | /
CCOC(=O)C1=C(C)NC(=O)NC1c1ccc2c(c1)OCO2 (centres undefined) | 5 | i | 1 | 2 | -2 | / | /
Cc1ccc(F)cc1CNC(=O)c1cc(COc2ccc3ncccc3c2)on1 | 79* | i | -1 | 5 | 5 | 96* | 86*
CC(C)(C)c1ccc(CC(=O)N2CCC2(C)C(=O)Nc2cnc3ccccc3c2)cc1 (centres undefined) | 67 | i | -1 | / | -4 | 66 | 48
COc1ccc(CCNc2ncnc3c2oc2ccccc23)cc1OC | 90* | i | 3 | 1 | / | 97* | 86*
